In ChEMBL document CHEMBL4270615, “Design, synthesis and biological evaluation of novel thiazolidinedione derivatives as irreversible allosteric IKK-β modulators” (Eur J Med Chem, 2018):
One block for each compound: values may come before it. Activity calls are given as the source filed them. The rule behind the calls is not given here.

Columns and labels:
[1] = Cytotoxicity against LPS-treated mouse RAW264.7 cells assessed as decrease in cell viability after 24 hrs by MTT assay; type: cell-based; details: LPS-treated RAW264.7 cells
Method in brief: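 RAW 264.7 cells seeded at 1×10^5 cells/mL, grown overnight, then exposed to samples for 24 h, with or without 1 μg/ml LPS. MTT added from a 5 mg/mL PBS stock for 4 h at 37 °C. Formazan dissolved in DMSO and absorbance read at 540 nm. IC80 is the concentration lowering viability to 80% in the presence of LPS.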

[2] = molecular target: T1, Inhibitor of nuclear factor kappa-B kinase subunit beta (Homo sapiens) (UniProt O14920); test: Inhibition of IKKbeta (unknown origin) at 10 uM using IkappaBalpha-derived 5FAMGRHDSGLDSMK-NH2 as substrate preincubated for 10 mins followed by substrate addition measured after 2 hrs by IMAP based TR-FRET assay relative to control
T1 sequence (whole entry): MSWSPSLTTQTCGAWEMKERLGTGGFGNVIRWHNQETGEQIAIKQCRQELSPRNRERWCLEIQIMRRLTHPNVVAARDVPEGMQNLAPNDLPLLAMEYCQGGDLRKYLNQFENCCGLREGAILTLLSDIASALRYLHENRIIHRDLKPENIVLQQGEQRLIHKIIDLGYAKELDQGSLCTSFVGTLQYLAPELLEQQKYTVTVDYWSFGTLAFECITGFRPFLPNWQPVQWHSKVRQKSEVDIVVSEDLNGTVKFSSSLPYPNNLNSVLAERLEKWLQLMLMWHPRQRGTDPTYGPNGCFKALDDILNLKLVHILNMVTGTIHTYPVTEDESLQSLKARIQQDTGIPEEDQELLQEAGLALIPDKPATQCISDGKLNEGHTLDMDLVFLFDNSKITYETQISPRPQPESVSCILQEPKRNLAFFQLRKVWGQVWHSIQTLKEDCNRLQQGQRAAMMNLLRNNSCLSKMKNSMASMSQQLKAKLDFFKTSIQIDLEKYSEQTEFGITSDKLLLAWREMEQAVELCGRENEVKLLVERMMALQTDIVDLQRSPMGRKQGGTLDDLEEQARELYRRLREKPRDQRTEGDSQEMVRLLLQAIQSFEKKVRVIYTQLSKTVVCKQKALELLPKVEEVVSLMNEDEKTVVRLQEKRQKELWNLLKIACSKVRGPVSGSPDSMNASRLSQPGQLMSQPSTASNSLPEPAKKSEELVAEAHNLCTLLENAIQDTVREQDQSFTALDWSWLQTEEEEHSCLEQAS
Method in brief: (§1)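 Recombinant IKK2 at 0.5 µg/mL in 10 mM Tris-HCl pH 7.2, 10 mM MgCl2, 0.05% NaN3, 1 mM DTT, 0.01% Tween-20. Compound preincubated with enzyme for 10 min, then 1 μM 5-FAM IκBα peptide and 3 μM ATP added; reaction at room temperature for 2 h. IMAP binding reagent (1:600) plus terbium donor (1:400) added 15 h before the TR-FRET read. Percent inhibition measured at 10 µM.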

[3] = molecular target: T2, Inhibitor of nuclear factor kappa-B kinase subunit beta (Homo sapiens, UniProt O14920); test: Inhibition of IKKbeta (unknown origin) using IkappaBalpha-derived 5FAMGRHDSGLDSMK-NH2 as substrate preincubated for 10 mins followed by substrate addition measured after 2 hrs by IMAP based TR-FRET assay; method in brief: as §1
T2 sequence (O14920 whole entry): T1 sequence (whole entry)

[4] = molecular target: T1, Inhibitor of nuclear factor kappa-B kinase subunit beta (Homo sapiens); test: Irreversible inhibition of IKKbeta (unknown origin) at 0.001 to 30 uM using IkappaBalpha-derived 5FAMGRHDSGLDSMK-NH2 as substrate measured up to 60 mins
Method in brief: (§2)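 Same IKK2 IMAP TR-FRET system (0.5 µg/mL enzyme, 1 μM peptide, 3 μM ATP, room temperature). Ten concentrations, 0.001–30 μM, with reactions run for 0, 20, 40 or 60 min instead of 2 h. Dose–response curves fitted at each time point. Kobs obtained from ln(% activity remaining) against time, then regressed nonlinearly against concentration.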

[5] = molecular target: T2, Inhibitor of nuclear factor kappa-B kinase subunit beta; test: Irreversible inhibition of IKKbeta (unknown origin) using IkappaBalpha-derived 5FAMGRHDSGLDSMK-NH2 as substrate measured immediately; method in brief: as §2
[6] = molecular target: T2, Inhibitor of nuclear factor kappa-B kinase subunit beta; test: Irreversible inhibition of IKKbeta (unknown origin) using IkappaBalpha-derived 5FAMGRHDSGLDSMK-NH2 as substrate measured after 20 mins; method in brief: as §2
[7] = molecular target: T2, Inhibitor of nuclear factor kappa-B kinase subunit beta; test: Irreversible inhibition of IKKbeta (unknown origin) using IkappaBalpha-derived 5FAMGRHDSGLDSMK-NH2 as substrate measured after 40 mins; method in brief: as §2
[8] = molecular target: T2, Inhibitor of nuclear factor kappa-B kinase subunit beta; test: Irreversible inhibition of IKKbeta (unknown origin) using IkappaBalpha-derived 5FAMGRHDSGLDSMK-NH2 as substrate measured after 60 mins; method in brief: as §2
RAW264.7 [9] = test: Antiinflammatory activity against mouse RAW264.7 cells assessed as inhibition of LPS-induced PGE2 production incubated for 1 hr followed by LPS addition measured after 24 hrs by ELISA; type: functional, cell-based
Method in brief: (§3)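 RAW 264.7 macrophages (DMEM, 10% FBS, penicillin/streptomycin, 37 °C, 5% CO2) plated at 2×10^5 cells/mL and left overnight. Compounds at 1.5, 3 and 6 μM, or NS-398 as positive control, given for 1 h, then LPS (10 ng/mL) for 24 h. PGE2 and TNF-α in diluted culture medium quantified by ELISA. IC50 is the concentration halving the produced mediator.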

RAW264.7 [10] = test: Antiinflammatory activity against mouse RAW264.7 cells assessed as inhibition of LPS-induced TNFalpha production incubated for 1 hr followed by LPS addition measured after 24 hrs by ELISA; type: functional, cell-based; method in brief: as §3
[11] = molecular target: T2, Inhibitor of nuclear factor kappa-B kinase subunit beta; test: Inhibition of human IKKbeta using IKKtide as substrate after 20 mins by [gamma-33P]-ATP based radiometric assay
hERG (KCNH2) = hERG (KCNH2) (Homo sapiens, UniProt Q12809); test: Inhibition of human ERG expressed in CHOK1 cells assessed as reduction in tail current at 100 uM and -80 holding potential after 100 to 200 secs by whole cell automated patch-clamp electrophysiology assay relative to control; type: ADME, cell-based; details: CHO-K1 cells expressing human ERG
Sequence of hERG (KCNH2) (Q12809 whole entry, the tested form may be a part): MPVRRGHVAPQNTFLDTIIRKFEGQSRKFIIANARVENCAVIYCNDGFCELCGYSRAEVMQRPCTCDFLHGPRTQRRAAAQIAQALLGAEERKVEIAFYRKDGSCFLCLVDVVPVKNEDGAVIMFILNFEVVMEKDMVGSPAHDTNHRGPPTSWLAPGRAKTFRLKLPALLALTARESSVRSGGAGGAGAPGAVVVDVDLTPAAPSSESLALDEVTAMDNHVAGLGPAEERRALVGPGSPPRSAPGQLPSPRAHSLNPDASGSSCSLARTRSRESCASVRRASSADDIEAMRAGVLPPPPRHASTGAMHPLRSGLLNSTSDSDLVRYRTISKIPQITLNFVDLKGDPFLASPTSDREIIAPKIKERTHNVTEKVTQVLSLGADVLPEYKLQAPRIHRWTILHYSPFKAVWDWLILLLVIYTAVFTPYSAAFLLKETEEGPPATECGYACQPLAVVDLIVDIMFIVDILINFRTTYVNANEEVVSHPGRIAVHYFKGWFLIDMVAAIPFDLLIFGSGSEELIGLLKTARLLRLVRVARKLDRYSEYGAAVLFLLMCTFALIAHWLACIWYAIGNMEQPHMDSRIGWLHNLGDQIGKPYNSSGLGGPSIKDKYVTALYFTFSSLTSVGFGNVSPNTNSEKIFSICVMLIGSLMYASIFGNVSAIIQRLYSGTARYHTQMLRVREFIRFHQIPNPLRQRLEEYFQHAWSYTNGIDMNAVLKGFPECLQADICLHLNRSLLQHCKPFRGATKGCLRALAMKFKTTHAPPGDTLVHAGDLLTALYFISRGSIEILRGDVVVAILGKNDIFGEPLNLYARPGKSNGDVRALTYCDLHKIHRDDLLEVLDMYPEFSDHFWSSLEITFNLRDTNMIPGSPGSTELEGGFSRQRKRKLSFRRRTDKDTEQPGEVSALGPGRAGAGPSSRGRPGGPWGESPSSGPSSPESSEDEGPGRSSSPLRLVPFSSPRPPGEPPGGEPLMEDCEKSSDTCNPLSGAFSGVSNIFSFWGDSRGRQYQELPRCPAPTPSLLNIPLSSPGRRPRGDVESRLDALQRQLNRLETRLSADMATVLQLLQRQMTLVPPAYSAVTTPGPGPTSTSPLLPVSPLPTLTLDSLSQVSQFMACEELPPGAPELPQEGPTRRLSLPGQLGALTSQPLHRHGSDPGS
Method in brief: (§4)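 CHO-K1 Tet-On hERG cells, with expression induced by doxycycline 5 μg/ml, recorded 20–32 h after induction. Whole-cell automated patch clamp used intracellular solution of 50 KCl, 60 KF, 10 NaCl, 2 MgCl2, 20 EGTA, 10 HEPES pH 7.2 (mM) and extracellular solution of 140 NaCl, 4 KCl, 2 CaCl2, 1 MgCl2, 5 glucose, 10 HEPES pH 7.4. Compound perfused for 100–200 s until tail-current block reached equilibrium. Percent inhibition taken at 100 μM.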

[12] = molecular target: Voltage-gated inwardly rectifying potassium channel KCNH2 (Homo sapiens, UniProt Q12809); test: Inhibition of human ERG expressed in CHOK1 cells assessed as reduction in tail current at -80 holding potential after 100 to 200 secs by whole cell automated patch-clamp electrophysiology assay; type: ADME, cell-based; method in brief: as §4
Sequence of Voltage-gated inwardly rectifying potassium channel KCNH2 (Q12809 whole entry): as the sequence (Q12809 whole entry, the tested form may be a part) above

[13] = tested on: hERG (KCNH2) versus IKKbeta; test: Safety index, ratio of compound IC50 for human ERG expressed in CHOK1 cells to IC50 for IKKbeta (unknown origin); type: toxicity, cell-based; details: CHO-K1 cells expressing human ERG, read-out: Ratio IC50
Method in brief: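 Safety index calculated as hERG IC50 divided by IKK-β IC50.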

SMILES: O=C1N/C(=N\c2ccc(O)cc2)S/C1=C\c1cc2ccccc2[nH]1
IC50 [11]: 97400 nM

SMILES: O=C1S/C(=C\c2ccc(N3CCOCC3)c(Cl)c2)C(=O)N1c1ccc(OCCCCCN2CCN(CC3CC3)CC2)cc1
IC80 at 24 h [1]: < 1500 nM | inhibition [2]: 92.1% | IC50 [3]: 900 nM | Activity (RAW264.7 [9]): Dose-dependent effect | IC50 (RAW264.7 [9]): > 6000 nM

SMILES: O=C1S/C(=C\c2ccc(N3CCOCC3)c(Cl)c2)C(=O)N1c1ccc(OCCCN2CCN(CC3CC3)CC2)cc1
IC80 at 24 h [1]: 2670 nM | inhibition [2]: 90.7% | IC50 [3]: 700 nM | inhibition [4]: Active | IC50 [5]: 372 nM | IC50 [6]: 288 nM | IC50 [7]: 251 nM | IC50 [8]: 252 nM | IC50 (RAW264.7 [10]): > 6000 nM

SMILES: Nc1nc(N)nc(-c2ccc(Oc3ccccc3N)cc2)n1
IC50 [11]: 7800 nM

SMILES: COCCCN1CCN(CCCCOc2ccc(N3C(=O)S/C(=C\c4ccc(Oc5ccc(Br)cc5)cc4)C3=O)cc2)CC1
inhibition [2]: 0%

SMILES: CS(=O)(=O)N1CCN(CCCCOc2ccc(N3C(=O)S/C(=C\c4ccc(Oc5ccc(Br)cc5)cc4)C3=O)cc2)CC1
inhibition [2]: 3.3%

SMILES: CS(=O)(=O)N1CCN(CCCCOc2ccc(N3C(=O)S/C(=C\c4ccc(Oc5ccc(Cl)cc5)cc4)C3=O)cc2)CC1
inhibition [2]: 0.8%

SMILES: CS(=O)(=O)N1CCN(CCCCOc2ccc(N3C(=O)S/C(=C\c4ccc(Oc5ccc([N+](=O)[O-])cc5)cc4)C3=O)cc2)CC1
inhibition [2]: 0%

SMILES: COCCN1CCN(CCCCOc2ccc(N3C(=O)S/C(=C\c4ccc(Oc5ccc([N+](=O)[O-])cc5)cc4)C3=O)cc2)CC1
inhibition [2]: 9.3%

SMILES: COCCCN1CCN(CCCCOc2ccc(N3C(=O)S/C(=C\c4ccc(Oc5ccc([N+](=O)[O-])cc5)cc4)C3=O)cc2)CC1
inhibition [2]: 9.4%

More lines, main results first:

inhibition [2]: 92.8% | IC50 [3]: 400 nM | inhibition [4]: Active | IC50 [5]: 1100 nM | IC50 [6]: 340 nM | IC50 [7]: 299 nM | IC50 [8]: 240 nM | IC50 (RAW264.7 [9]): > 6000 nM | IC50 (RAW264.7 [10]): 1670 nM
SMILES: O=C1S/C(=C\c2ccc(Oc3ccc(F)cc3)cc2)C(=O)N1c1ccc(OCCCCCN2CCN(CC3CC3)CC2)cc1
IC80 at 24 h [1]: > 6000 nM | Activity (RAW264.7 [9]): Dose-dependent effect

inhibition [2]: 17%
SMILES: O=C(C1CC1)N1CCN(CCCCOc2ccc(N3C(=O)S/C(=C\c4ccc(Oc5ccc(Cl)cc5)cc4)C3=O)cc2)CC1

inhibition [2]: 1.7%
SMILES: COCCN1CCN(CCCCOc2ccc(N3C(=O)S/C(=C\c4ccc(Oc5ccc(Cl)cc5)cc4)C3=O)cc2)CC1

inhibition [2]: 85.6% | IC50 [3]: 1500 nM | IC50 (RAW264.7 [9]): > 6000 nM | IC50 (RAW264.7 [10]): 3410 nM
SMILES: O=C1S/C(=C\c2ccc(Oc3ccc([N+](=O)[O-])cc3)cc2)C(=O)N1c1ccc(OCCCCN2CCN(CC3CC3)CC2)cc1
IC80 at 24 h [1]: > 6000 nM | Activity (RAW264.7 [9]): Dose-dependent effect | inhibition at 100 µM (hERG (KCNH2)): 61.2% | IC50 [12]: 55300 nM | selectivity ratio [13]: 36.9

inhibition [2]: 37.5%
SMILES: O=C1S/C(=C\c2ccc(Oc3ccc(Cl)cc3)cc2)C(=O)N1c1ccc(OCCCCN2CCN(CC3CC3)CC2)cc1

inhibition [2]: 2.7%
SMILES: CS(=O)(=O)N1CCN(CCCCOc2ccc(N3C(=O)S/C(=C\c4ccc(Oc5ccc(F)cc5)cc4)C3=O)cc2)CC1

inhibition [2]: 52.4% | IC50 [3]: 8600 nM
SMILES: O=C(C1CC1)N1CCN(CCCCOc2ccc(N3C(=O)S/C(=C\c4ccc(Oc5ccc(Br)cc5)cc4)C3=O)cc2)CC1
inhibition at 100 µM (hERG (KCNH2)): 17.1%

inhibition [2]: 85.7% | IC50 [3]: 1700 nM
SMILES: O=C1S/C(=C\c2ccc(Oc3ccc(F)cc3)cc2)C(=O)N1c1ccc(OCCCCN2CCN(CC3CC3)CC2)cc1
inhibition at 100 µM (hERG (KCNH2)): 99.5% | IC50 [12]: 3400 nM | selectivity ratio [13]: 2

inhibition [2]: 88.8% | IC50 [3]: 1400 nM
SMILES: O=C1S/C(=C\c2ccc(Oc3ccc(F)cc3)cc2)C(=O)N1c1ccc(OCCCN2CCN(CC3CC3)CC2)cc1

inhibition [2]: 21.7%
SMILES: O=C(C1CC1)N1CCN(CCCCOc2ccc(N3C(=O)S/C(=C\c4ccc(Oc5ccc([N+](=O)[O-])cc5)cc4)C3=O)cc2)CC1

inhibition [2]: 60.8% | IC50 [3]: 7900 nM
SMILES: O=C1S/C(=C\c2ccc(Oc3ccc(Br)cc3)cc2)C(=O)N1c1ccc(OCCCCN2CCN(CC3CC3)CC2)cc1
inhibition at 100 µM (hERG (KCNH2)): 66.5% | IC50 [12]: 27500 nM | selectivity ratio [13]: 3.5

inhibition [2]: 1.6%
SMILES: COCCN1CCN(CCCCOc2ccc(N3C(=O)S/C(=C\c4ccc(Oc5ccc(F)cc5)cc4)C3=O)cc2)CC1

inhibition [2]: 21.2%
SMILES: O=C(C1CC1)N1CCN(CCCCOc2ccc(N3C(=O)S/C(=C\c4ccc(Oc5ccc(F)cc5)cc4)C3=O)cc2)CC1

inhibition [2]: 0.7%
SMILES: COCCCN1CCN(CCCCOc2ccc(N3C(=O)S/C(=C\c4ccc(Oc5ccc(F)cc5)cc4)C3=O)cc2)CC1

inhibition [2]: 0%
SMILES: COCCN1CCN(CCCCOc2ccc(N3C(=O)S/C(=C\c4ccc(Oc5ccc(Br)cc5)cc4)C3=O)cc2)CC1

inhibition [2]: 1.6%
SMILES: COCCCN1CCN(CCCCOc2ccc(N3C(=O)S/C(=C\c4ccc(Oc5ccc(Cl)cc5)cc4)C3=O)cc2)CC1
